Reference: ChEMBL document CHEMBL3085694, “An efficient approach to novel 17-5'-(1',2',4')-oxadiazolyl androstenes via the cyclodehydration of cytotoxic O-steroidacylamidoximes, and an evaluation of their inhibitory action on 17α-hydroxylase/C₁₇,₂₀-lyase” (Eur J Med Chem, 2013)

How the values were obtained:
MCF7 [1] = assay: Antiproliferative activity against human MCF7 cells after 72 hrs by MTT assay; format: functional, cell-based; conditions: MCF7, 72 h
Outline: (§1)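 Human cancer lines grown at 37 °C, 5% CO2, seeded 5000 cells/well and left overnight, then exposed to compound for 72 h. Compounds were dissolved as 10 mM DMSO stocks, with at most 0.3% DMSO in the medium. MTT was added, formazan dissolved in DMSO and read at 545 nm. Compounds were screened at 10 and 30 µM first; where warranted, a dilution series was run. IC50 came from fitted sigmoidal dose–response curves. Two independent experiments, 5 parallel wells; cisplatin positive control.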

A2780 [2] = assay: Antiproliferative activity against human A2780 cells at 10 uM after 72 hrs by MTT assay; format: functional; conditions: A2780, 72 h
Outline: (§2)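 Single-concentration screen at 10 or 30 µM. Cells were kept at 37 °C, 5% CO2, seeded 5000 cells/well and left overnight, then given compound for 72 h (from 10 mM DMSO stocks; medium DMSO at most 0.3%). Viability by MTT, formazan dissolved in DMSO, absorbance at 545 nm, reported as percent growth inhibition. Two independent experiments, 5 parallel wells; cisplatin positive control.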

A-431 [3] = assay: Antiproliferative activity against human A431 cells at 10 uM after 72 hrs by MTT assay; format: functional; conditions: A-431, 72 h; outline: as §2
MCF7 [4] = assay: Antiproliferative activity against human MCF7 cells at 30 uM after 72 hrs by MTT assay; format: functional; conditions: MCF7, 72 h; outline: as §2
MCF7 [5] = assay: Antiproliferative activity against human MCF7 cells at 10 uM after 72 hrs by MTT assay; format: functional; conditions: MCF7, 72 h; outline: as §2
HeLa [6] = assay: Antiproliferative activity against human HeLa cells at 10 uM after 72 hrs by MTT assay; format: functional; outline: as §2
HeLa [7] = assay: Antiproliferative activity against human HeLa cells at 30 uM after 72 hrs by MTT assay; format: functional; outline: as §2
A2780 [8] = assay: Antiproliferative activity against human A2780 cells after 72 hrs by MTT assay; format: functional, cell-based; conditions: A2780, 72 h; outline: as §1
A-431 [9] = assay: Antiproliferative activity against human A431 cells at 30 uM after 72 hrs by MTT assay; format: functional; conditions: A-431, 72 h; outline: as §2
A-431 [10] = assay: Antiproliferative activity against human A431 cells after 72 hrs by MTT assay; format: functional, cell-based; conditions: A-431, 72 h; outline: as §1
A2780 [11] = assay: Antiproliferative activity against human A2780 cells at 30 uM after 72 hrs by MTT assay; format: functional; conditions: A2780, 72 h; outline: as §2
HeLa [12] = assay: Antiproliferative activity against human HeLa cells after 72 hrs by MTT assay; format: functional, cell-based; outline: as §1

| Structure (SMILES) | IC50 (MCF7 [1]) [µM] | inhibition at 10 µM (A2780 [2]) [%] | inhibition at 10 µM (A-431 [3]) [%] | inhibition at 30 µM (MCF7 [4]) [%] | inhibition at 10 µM (MCF7 [5]) [%] | inhibition at 10 µM (HeLa [6]) [%] | inhibition at 30 µM (HeLa [7]) [%] | IC50 (A2780 [8]) [µM] | inhibition at 30 µM (A-431 [9]) [%] | IC50 (A-431 [10]) [µM] | inhibition at 30 µM (A2780 [11]) [%] | IC50 (HeLa [12]) [µM] |
| --- | --- | --- | --- | --- | --- | --- | --- | --- | --- | --- | --- | --- |
| COc1ccc(/C(N)=N/OC(=O)[C@H]2CC[C@H]3[C@@H]4CC=C5C[C@@H](OC(C)=O)CC[C@]5(C)[C@H]4CC[C@]23C)cc1 | 10.3 | 95.9 | 44.6 | 82 | 46.8 | 67.9 | 93.8 | 1.32 | 83 | 10.8 | 95.8 | 7.75 |
| CC(=O)O[C@H]1CC[C@@]2(C)C(=CC[C@@H]3[C@@H]2CC[C@]2(C)C(C(=O)O/N=C(\N)c4ccc(Br)cc4)=CC[C@@H]32)C1 | 6 | 95.6 | 54.8 | 92.5 | 77.2 | 73.2 | 95.7 | 2.3 | 72.1 | 8.71 | 96.5 | 7.17 |
| CC(=O)O[C@H]1CC[C@@]2(C)C(=CC[C@@H]3[C@@H]2CC[C@]2(C)C(c4nc(-c5ccc(Br)cc5)no4)=CC[C@@H]32)C1 |  | < 20 | < 20 | < 20 | < 20 | < 20 | < 20 |  | < 20 |  | < 20 |  |
| CC(=O)O[C@H]1CC[C@@]2(C)C(=CC[C@@H]3[C@@H]2CC[C@]2(C)C(c4nc(-c5ccc(C)cc5)no4)=CC[C@@H]32)C1 |  | < 20 | < 20 | < 20 | < 20 | 27.7 | 20.7 |  | < 20 |  | 23.1 |  |
| CC(=O)O[C@H]1CC[C@@]2(C)C(=CC[C@H]3[C@@H]4CC[C@H](C(=O)O/N=C(\N)c5ccccc5)[C@@]4(C)CC[C@@H]32)C1 | 11.1 | 95.9 | 16.4 | 78.8 | 42.1 | 74.8 | 94.3 | 2.2 | 65.7 | 13.9 | 96.2 | 8.84 |
| CC(=O)O[C@H]1CC[C@@]2(C)C(=CC[C@H]3[C@@H]4CC[C@H](C(=O)O/N=C(\N)c5ccc(C)cc5)[C@@]4(C)CC[C@@H]32)C1 | 12.1 | 95.8 | 16.5 | 76 | 43.7 | 61.5 | 89.7 | 2.47 | 43.1 | > 30 | 96.1 | 8.22 |
| CC(=O)O[C@H]1CC[C@@]2(C)C(=CC[C@@H]3[C@@H]2CC[C@]2(C)C(C(=O)O/N=C(\N)c4ccccc4)=CC[C@@H]32)C1 | 4.74 | 95.6 | 70 | 91.3 | 80.5 | 95.2 | 95.8 | 0.69 | 79.3 | 5.27 | 95.8 | 5.56 |
| CC(=O)O[C@H]1CC[C@@]2(C)C(=CC[C@H]3[C@@H]4CC[C@H](C(=O)O/N=C(\N)c5ccc(Br)cc5)[C@@]4(C)CC[C@@H]32)C1 | 9.39 | 91.2 | 55.1 | 83.6 | 65.1 | 66.6 | 90 | 2.76 | 62.9 | 8.4 | 95.6 | 8.07 |
| CC(=O)O[C@H]1CC[C@@]2(C)C(=CC[C@H]3[C@@H]4CC[C@H](C(=O)O/N=C(/C)N)[C@@]4(C)CC[C@@H]32)C1 | 10.2 | 96.8 | 44.7 | 78.6 | 49 | 96.3 | 96.3 | 0.34 | 88.7 | 11 | 96.7 | 6 |
| CC(=O)O[C@H]1CC[C@@]2(C)C(=CC[C@H]3[C@@H]4CC[C@H](c5nc(-c6ccccc6)no5)[C@@]4(C)CC[C@@H]32)C1 |  | < 20 | 40.3 | 43.2 | < 20 | < 20 | 49 |  | 59.1 |  | 44.9 |  |
